By IC50 is commonly meant the point on the concentration scale where inhibition reaches its midpoint.

One assay addresses aldose reductase (ALR2) (Homo sapiens, UniProt P15121). Kind of assay: In vitro aldose reductase. The class given is biochemical. The method, boiled down:
(§1)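 Enzymes isolated and purified by earlier reported methods, ALR1 at 2.19 μg/well and ALR2 at 1.85 μg/well. Test compound (20 µL of 1 mM solution) was preincubated with the enzyme in 100 mM KH2PO4, pH 6.2, at 37°C for 10 min. Then substrate (50 mM as added) and NADPH (0.5 mM as added) were introduced. OD340 was read after 30 min. % inhibition = 100 − (A test/A control × 100). IC50 ± SEM was determined for compounds with >50% inhibition.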

Assay [1] addresses T1, aldehyde reductase (ALR1) (Homo sapiens, UniProt P14550).
T1 sequence (P14550 1-325): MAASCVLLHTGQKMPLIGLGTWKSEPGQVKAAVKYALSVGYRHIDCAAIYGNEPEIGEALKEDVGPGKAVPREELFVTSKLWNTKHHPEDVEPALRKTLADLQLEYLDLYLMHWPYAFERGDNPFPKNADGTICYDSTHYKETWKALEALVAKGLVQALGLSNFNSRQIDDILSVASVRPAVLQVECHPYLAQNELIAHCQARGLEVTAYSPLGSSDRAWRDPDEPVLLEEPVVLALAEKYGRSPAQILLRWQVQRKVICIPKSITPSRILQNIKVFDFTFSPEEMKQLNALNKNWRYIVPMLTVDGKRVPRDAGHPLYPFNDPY
Kind of assay: In vitro aldehyde reductase. It is filed as biochemical. The method, boiled down:
as §1

`O=C1N=C(Nc2ccccc2)S/C1=C\c1ccccc1OCc1cn(Cc2ccc(Cl)cc2)nn1` [Compound 9c, (Z)-5-(2-{[1-(4-Chlorobenzyl)-1H-1,2,3-triazol-4-yl]methoxy}benzylidene)-2-(phenylamino)thiazol-4(5H)-one] displayed a 50% inhibitory concentration (IC50) against aldose reductase (ALR2) of 10 ± 1.56 µM.

With `O=C1N=C(Nc2ccccc2)S/C1=C\c1ccccc1OCc1cn(Cc2cccc(Cl)c2)nn1` [Compound 9b, (Z)-5-(2-{[1-(3-Chlorobenzyl)-1H-1,2,3-triazol-4-yl]methoxy}benzylidene)-2-(phenylamino)thiazol-4(5H)-one], the IC50 was determined as 90 ± 0.56 µM in assay [1] and 28 ± 1.23 µM on aldose reductase (ALR2).

The values above are taken from PMC10209927 (Russian Journal of General Chemistry, 2023).
